# Results published in ChEMBL document CHEMBL1124558, “Differential effects of a series of hydroxamic acid derivatives on 5-lipoxygenase and cyclooxygenase from neutrophils and 12-lipoxygenase from platelets and their in vivo effects on inflammation and anaphylaxis” (J Med Chem, 1989).
# What was measured:
# [1] = biological target: T1, Polyunsaturated fatty acid 5-lipoxygenase (Homo sapiens, UniProt P09917); test: In vitro inhibition of polymorphonuclear leukocyte derived human 5-lipoxygenase
# T1 sequence (P09917 whole entry): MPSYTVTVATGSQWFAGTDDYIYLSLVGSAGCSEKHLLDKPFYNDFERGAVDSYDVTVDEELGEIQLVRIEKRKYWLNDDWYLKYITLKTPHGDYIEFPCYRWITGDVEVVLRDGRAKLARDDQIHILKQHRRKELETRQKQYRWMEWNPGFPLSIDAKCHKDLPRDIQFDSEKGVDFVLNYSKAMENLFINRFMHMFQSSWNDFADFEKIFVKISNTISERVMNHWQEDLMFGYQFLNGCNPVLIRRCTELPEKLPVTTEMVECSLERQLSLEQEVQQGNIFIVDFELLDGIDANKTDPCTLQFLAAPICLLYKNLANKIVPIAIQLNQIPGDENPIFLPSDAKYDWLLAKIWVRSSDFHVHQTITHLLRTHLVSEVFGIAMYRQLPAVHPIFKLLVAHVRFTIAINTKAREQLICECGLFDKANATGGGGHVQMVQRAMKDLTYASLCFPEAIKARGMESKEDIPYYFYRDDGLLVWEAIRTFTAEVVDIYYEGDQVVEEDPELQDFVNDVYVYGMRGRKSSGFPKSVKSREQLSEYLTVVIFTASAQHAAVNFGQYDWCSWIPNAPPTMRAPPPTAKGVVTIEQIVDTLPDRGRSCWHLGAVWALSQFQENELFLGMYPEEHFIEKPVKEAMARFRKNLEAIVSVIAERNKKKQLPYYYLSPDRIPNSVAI
# Summary of the method: (§1)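 PMNs from venous blood of healthy volunteers, isolated by dextran sedimentation and Percoll gradient (>90% pure) and held in Ca/Mg PBS with 1 mg/mL glucose and 1 μM indomethacin. Challenged with calcium ionophore and [14C]arachidonic acid for 3 min. 5-HETE measured by TLC and scintillation counting; IC50 read graphically.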
# [2] = biological target: T2, Polyunsaturated fatty acid 5-lipoxygenase (Rattus norvegicus, UniProt P12527); test: In vitro inhibition of rat polymorphonuclear leukocyte 5-lipoxygenase
# T2 sequence (P12527 whole entry): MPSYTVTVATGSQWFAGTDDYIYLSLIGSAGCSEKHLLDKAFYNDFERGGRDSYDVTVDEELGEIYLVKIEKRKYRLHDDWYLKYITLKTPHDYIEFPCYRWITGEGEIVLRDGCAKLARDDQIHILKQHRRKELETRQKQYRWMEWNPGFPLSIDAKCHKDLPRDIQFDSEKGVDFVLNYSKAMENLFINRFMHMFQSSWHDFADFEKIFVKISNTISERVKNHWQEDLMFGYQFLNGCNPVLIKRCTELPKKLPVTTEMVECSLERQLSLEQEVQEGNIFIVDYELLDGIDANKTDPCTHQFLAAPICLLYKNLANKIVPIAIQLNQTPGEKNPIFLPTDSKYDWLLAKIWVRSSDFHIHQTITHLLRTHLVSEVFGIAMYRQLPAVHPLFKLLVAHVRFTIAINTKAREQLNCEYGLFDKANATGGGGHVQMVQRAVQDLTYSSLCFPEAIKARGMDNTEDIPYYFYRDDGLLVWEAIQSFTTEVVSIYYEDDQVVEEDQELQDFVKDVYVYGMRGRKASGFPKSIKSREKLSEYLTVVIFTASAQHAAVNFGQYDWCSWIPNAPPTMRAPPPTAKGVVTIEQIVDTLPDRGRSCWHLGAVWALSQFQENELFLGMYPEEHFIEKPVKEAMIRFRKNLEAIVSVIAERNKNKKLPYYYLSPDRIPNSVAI
# Summary of the method: (§2)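 Intact glycogen-elicited peritoneal PMNs pooled from 4–5 Sprague-Dawley rats (250 g), preincubated 5 min at 30 °C with compound in DMSO (≤0.1% final) plus 1 μM indomethacin. Challenge with [14C]arachidonic acid (4 μM) and A23187 (0.8 μM) for 3 min. Extraction, TLC, 5-HETE by scintillation counting.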
# Cavia porcellus = test: In vivo inhibitory activity against guinea pig systemic anaphylaxis when administered a compound dose (200 mg/kg) perorally; format: functional; conditions: po
# Summary of the method: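 Male Hartley guinea pigs sensitised ip with ovalbumin (2.7 mg/kg) plus LPS adjuvant, then challenged 2 weeks later with 1% ovalbumin aerosol for 30 s. Pretreated with pyrilamine, indomethacin and propranolol 20 min before challenge. Compound given in PEG 400 1 h before challenge.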
# Cyclooxygenase [3] = biological target: T3, Cyclooxygenase (Rattus norvegicus, UniProt P35355+Q63921); test: In vitro inhibitory activity against rat polymorphonuclear leukocyte Prostaglandin G/H synthase; format: functional
# T3 sequence (P35355 whole entry): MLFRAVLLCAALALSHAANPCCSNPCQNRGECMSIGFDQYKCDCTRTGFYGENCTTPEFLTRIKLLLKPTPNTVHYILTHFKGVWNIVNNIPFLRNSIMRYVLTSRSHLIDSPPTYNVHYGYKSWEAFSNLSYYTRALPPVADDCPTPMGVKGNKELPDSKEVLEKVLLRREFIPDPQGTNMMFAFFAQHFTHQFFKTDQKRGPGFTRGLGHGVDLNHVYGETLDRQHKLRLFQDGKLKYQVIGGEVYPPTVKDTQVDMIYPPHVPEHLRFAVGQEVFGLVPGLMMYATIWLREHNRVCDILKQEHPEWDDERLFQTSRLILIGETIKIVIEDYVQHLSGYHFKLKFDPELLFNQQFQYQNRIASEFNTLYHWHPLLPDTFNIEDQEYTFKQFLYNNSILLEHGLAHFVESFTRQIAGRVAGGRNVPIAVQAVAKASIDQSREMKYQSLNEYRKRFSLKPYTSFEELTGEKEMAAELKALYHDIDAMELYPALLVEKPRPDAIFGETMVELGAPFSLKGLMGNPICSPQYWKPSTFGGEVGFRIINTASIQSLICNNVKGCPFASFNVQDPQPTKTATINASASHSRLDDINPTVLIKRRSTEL
# T3 sequence (Q63921 whole entry): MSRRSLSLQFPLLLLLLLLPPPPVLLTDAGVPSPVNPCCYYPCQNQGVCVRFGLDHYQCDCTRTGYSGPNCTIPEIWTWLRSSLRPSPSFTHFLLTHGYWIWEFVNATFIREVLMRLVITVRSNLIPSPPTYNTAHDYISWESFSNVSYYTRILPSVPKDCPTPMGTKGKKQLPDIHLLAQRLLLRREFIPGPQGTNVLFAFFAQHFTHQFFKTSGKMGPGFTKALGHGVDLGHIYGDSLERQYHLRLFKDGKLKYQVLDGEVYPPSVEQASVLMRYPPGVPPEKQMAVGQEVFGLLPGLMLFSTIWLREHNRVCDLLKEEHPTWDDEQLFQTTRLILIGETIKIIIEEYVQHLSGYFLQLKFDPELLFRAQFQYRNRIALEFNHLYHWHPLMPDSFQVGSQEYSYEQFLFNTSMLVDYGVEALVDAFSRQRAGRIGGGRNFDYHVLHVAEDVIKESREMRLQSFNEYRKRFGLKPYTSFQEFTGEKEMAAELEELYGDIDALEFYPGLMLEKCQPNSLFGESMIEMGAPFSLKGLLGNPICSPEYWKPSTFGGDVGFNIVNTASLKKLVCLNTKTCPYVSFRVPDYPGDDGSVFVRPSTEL
# Summary of the method: (§3)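 Glycogen-elicited peritoneal PMNs from Sprague-Dawley rats were homogenized at 0 °C in 0.1 M Tris-HCl pH 8.2 with 10 μM NDGA. Compound (DMSO ≤0.1%) was preincubated 5 min at 37 °C, then 8 μM [14C]arachidonic acid with 4 mM glutathione and epinephrine was added for 10 min. TxB2 and PGF2α were measured by TLC and scintillation counting.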
# Mus musculus = test: In vivo inhibition of mouse ear inflammation; format: functional; set-up: concentration or dose not given beside the values
# Summary of the method: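 Compound or ethanol vehicle applied topically to one ear of male DBA/2J mice 60 min before arachidonic acid (2 mg/ear). […] Groups of 5 mice.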
# [4] = biological target: T4, Arachidonate 12-lipoxygenase (Rattus norvegicus) (UniProt Q02759); test: In vitro inhibitory activity against rat platelet 12-lipoxygenase at 100 uM
# T4 sequence (whole entry): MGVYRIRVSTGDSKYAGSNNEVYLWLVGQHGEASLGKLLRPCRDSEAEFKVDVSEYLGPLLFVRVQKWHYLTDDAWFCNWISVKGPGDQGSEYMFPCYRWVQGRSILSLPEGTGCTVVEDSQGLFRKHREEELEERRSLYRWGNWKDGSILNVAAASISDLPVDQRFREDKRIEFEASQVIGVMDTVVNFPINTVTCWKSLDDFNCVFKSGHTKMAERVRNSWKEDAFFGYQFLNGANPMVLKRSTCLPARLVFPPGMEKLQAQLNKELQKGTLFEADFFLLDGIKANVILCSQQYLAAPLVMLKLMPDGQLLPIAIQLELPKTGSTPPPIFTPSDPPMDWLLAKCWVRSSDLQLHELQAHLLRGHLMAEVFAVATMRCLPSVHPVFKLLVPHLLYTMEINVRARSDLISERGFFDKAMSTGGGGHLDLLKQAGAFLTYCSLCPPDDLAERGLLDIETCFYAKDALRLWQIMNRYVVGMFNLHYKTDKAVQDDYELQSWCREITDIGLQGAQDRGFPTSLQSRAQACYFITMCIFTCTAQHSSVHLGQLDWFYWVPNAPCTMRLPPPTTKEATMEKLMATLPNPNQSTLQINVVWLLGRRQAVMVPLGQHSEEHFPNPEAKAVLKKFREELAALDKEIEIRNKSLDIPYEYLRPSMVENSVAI
# Summary of the method: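 Cell-free cytosolic 12-lipoxygenase from Sprague-Dawley rat platelets (0.4 mg/mL), preincubated 5 min at 30 °C with compound in DMSO (≤0.1% final), 25 mM Tris pH 7.4, 1 μM indomethacin, 100 μM glutathione; reaction started with 6 μM [14C]arachidonic acid and quenched with citric acid/NDGA after 3 min. 12-HETE isolated by TLC and counted by scintillation; % inhibition, duplicate.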
# [5] = biological target: Cyclooxygenase (Rattus norvegicus) (UniProt P35355+Q63921); test: (§4) In vitro inhibitory activity against rat polymorphonuclear leukocyte Prostaglandin G/H synthase at 100 uM; format: functional; summary of the method: as §3
# [6] = biological target: T5, Polyunsaturated fatty acid 5-lipoxygenase (Homo sapiens) (UniProt P09917); test: In vitro inhibitory activity against polymorphonuclear leukocyte 5-lipoxygenase in human cell at 1 uM; summary of the method: as §1
# T5 sequence (whole entry): T1 sequence (P09917 whole entry)
# [7] = biological target: T6, Polyunsaturated fatty acid 5-lipoxygenase (Rattus norvegicus) (UniProt P12527); test: In vitro inhibitory activity against polymorphonuclear leukocyte 5-lipoxygenase in rat cell at 3 uM; summary of the method: as §2
# T6 sequence (whole entry): T2 sequence (P12527 whole entry)
# [8] = biological target: T6, Polyunsaturated fatty acid 5-lipoxygenase (Rattus norvegicus); test: In vitro inhibitory activity against polymorphonuclear leukocyte 5-lipoxygenase in rat cell at 10 uM; summary of the method: as §2
# Cyclooxygenase [9] = biological target: T3, Cyclooxygenase; test: as §4; format: protein assay; summary of the method: as §3
Structure (SMILES),IC50 [1] [nM],IC50 [2] [nM],inhibition in vivo at 200 mg/kg (Cavia porcellus) [%],IC50 (Cyclooxygenase [3]) [µM],Inhibition (Mus musculus) [%],inhibition [4] [%],also measured
CCCN(O)C(=O)Cc1ccc(OCc2ccccc2)cc1,160,100,0,30,82,–,–
O=C(Cc1ccc(OCc2ccccc2)cc1)N(O)Cc1ccccc1,120,100,–,–,37,47,inhibition [5]: 32%
O=C(c1ccc(OCc2ccccc2)cc1)N(O)CCc1ccccc1,–,–,–,75,–,< 10,–
O=C(CCCc1ccccc1)NO [PHENYLBUTYRYLHYDROXAMIC ACID],–,–,11,–,28,–,inhibition [6]: -8%; inhibition [7]: 11%
O=C(O)CCCCN(O)C(=O)Cc1ccc(OCc2ccccc2)cc1,–,–,–,–,–,–,inhibition [8]: 21%; Inhibition (Cyclooxygenase [9]): 50%
